Tests used:
Conditions in all cases: stereoisomer not certain
UniProt A2ATE5 = target: T1, UniProt A2ATE5
T1 sequence (whole entry): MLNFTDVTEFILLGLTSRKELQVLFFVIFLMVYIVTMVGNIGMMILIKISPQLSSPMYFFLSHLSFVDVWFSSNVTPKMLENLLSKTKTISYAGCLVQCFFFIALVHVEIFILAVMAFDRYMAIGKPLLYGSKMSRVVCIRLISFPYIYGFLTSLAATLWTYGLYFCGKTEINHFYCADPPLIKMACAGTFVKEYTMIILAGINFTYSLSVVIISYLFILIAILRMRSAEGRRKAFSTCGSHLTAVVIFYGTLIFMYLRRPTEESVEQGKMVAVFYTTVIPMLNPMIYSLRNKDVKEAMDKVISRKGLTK
In short: (§1)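 Whether a receptor–molecule pair is responsive (active) rests on the original authors' judgment that its measured signal was statistically different from baseline. Pairs without that judgment are non-responsive (inactive). Sources used varied assay methods, commonly transient luciferase assays in mammalian cell lines.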

UniProt A2AVB0 = target: T2, UniProt A2AVB0
T2 sequence (whole entry): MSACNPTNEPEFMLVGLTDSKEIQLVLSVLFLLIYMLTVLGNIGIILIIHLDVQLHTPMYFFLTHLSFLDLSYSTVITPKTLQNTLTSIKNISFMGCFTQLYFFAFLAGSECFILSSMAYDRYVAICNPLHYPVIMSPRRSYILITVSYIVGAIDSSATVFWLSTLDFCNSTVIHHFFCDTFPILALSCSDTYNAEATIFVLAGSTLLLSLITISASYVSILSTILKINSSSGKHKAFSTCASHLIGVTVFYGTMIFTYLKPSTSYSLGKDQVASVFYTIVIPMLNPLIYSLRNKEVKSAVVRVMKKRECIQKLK
In short: as §1

UniProt E1BM68 = target: T3, UniProt E1BM68
T3 sequence (whole entry): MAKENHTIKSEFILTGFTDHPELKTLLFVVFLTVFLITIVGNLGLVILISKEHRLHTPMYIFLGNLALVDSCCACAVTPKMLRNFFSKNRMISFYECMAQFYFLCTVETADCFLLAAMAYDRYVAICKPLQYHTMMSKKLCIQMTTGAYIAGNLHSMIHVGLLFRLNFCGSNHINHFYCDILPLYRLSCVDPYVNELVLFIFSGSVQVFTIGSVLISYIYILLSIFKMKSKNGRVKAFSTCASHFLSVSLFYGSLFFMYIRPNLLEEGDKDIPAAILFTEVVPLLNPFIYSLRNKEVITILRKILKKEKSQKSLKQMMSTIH
In short: as §1

UniProt E9PVX1 = target: T4, UniProt E9PVX1
T4 sequence (whole entry): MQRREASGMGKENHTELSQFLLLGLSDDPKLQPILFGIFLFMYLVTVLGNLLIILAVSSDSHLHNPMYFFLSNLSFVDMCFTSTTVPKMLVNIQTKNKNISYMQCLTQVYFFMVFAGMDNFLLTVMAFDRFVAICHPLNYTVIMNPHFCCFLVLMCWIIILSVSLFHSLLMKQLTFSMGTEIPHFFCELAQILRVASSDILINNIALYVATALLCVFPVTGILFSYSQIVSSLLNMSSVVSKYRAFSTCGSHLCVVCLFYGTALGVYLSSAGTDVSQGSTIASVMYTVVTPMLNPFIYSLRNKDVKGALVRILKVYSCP
In short: as §1

UniProt E9PZ66 = target: T5, UniProt E9PZ66
T5 sequence (whole entry): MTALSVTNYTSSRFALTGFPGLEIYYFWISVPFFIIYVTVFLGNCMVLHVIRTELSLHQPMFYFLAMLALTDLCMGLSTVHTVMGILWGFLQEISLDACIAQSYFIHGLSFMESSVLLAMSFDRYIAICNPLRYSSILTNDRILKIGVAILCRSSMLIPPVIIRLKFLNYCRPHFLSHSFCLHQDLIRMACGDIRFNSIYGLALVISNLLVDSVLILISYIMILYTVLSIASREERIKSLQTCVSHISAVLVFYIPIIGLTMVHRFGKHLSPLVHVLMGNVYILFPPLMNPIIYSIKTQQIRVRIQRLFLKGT
In short: as §1

UniProt E9Q4X7 = target: T6, UniProt E9Q4X7
T6 sequence (whole entry): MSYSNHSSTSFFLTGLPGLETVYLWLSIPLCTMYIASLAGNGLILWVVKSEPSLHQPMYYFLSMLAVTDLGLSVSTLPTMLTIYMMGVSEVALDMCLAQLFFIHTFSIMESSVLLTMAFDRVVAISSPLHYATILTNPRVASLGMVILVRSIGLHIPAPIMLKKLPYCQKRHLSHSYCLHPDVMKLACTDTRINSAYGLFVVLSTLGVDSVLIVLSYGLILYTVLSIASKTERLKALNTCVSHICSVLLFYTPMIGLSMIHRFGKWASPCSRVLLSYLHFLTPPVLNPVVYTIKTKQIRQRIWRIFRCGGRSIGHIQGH
In short: as §1

UniProt E9Q546 = target: T7, UniProt E9Q546
T7 sequence (whole entry): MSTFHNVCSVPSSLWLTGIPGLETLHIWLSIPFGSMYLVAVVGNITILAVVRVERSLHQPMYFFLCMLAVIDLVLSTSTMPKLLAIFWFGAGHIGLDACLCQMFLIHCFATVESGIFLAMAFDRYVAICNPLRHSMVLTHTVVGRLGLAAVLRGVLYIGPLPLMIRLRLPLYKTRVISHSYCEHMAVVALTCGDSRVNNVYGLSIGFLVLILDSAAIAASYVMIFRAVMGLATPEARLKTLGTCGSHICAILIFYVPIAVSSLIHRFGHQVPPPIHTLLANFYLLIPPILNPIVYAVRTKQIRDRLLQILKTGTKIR
In short: as §1

UniProt E9Q6Z7 = target: T8, UniProt E9Q6Z7
T8 sequence (whole entry): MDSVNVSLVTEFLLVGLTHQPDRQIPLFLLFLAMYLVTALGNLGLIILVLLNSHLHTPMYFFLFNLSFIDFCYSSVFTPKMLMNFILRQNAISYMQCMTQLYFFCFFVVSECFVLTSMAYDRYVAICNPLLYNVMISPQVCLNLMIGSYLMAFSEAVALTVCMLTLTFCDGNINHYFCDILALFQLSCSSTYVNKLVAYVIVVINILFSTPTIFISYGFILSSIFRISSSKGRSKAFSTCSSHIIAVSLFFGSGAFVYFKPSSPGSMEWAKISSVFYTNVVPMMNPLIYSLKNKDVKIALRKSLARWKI
In short: as §1

UniProt E9QAT7 = target: T9, UniProt E9QAT7
T9 sequence (whole entry): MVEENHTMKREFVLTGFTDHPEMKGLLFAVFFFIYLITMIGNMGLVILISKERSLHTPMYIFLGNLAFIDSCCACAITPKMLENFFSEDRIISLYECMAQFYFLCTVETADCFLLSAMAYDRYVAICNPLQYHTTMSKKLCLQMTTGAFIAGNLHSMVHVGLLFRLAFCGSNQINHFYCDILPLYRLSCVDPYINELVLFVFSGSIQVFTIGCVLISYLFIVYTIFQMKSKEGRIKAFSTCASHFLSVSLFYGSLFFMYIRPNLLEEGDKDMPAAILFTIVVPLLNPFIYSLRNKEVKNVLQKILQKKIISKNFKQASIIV
In short: as §1

UniProt E9PXN3 = target: T10, UniProt E9PXN3
T10 sequence (whole entry): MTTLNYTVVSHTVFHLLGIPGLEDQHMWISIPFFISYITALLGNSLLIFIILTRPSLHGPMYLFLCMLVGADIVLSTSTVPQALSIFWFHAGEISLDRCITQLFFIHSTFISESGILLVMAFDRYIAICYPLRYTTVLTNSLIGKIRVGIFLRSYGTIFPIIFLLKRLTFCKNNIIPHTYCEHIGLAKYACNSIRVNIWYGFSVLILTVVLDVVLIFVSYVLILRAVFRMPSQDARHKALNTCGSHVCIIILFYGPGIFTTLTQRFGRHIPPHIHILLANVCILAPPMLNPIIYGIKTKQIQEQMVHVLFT
In short: as §1

UniProt A2AVB5 = target: T11, UniProt A2AVB5
T11 sequence (whole entry): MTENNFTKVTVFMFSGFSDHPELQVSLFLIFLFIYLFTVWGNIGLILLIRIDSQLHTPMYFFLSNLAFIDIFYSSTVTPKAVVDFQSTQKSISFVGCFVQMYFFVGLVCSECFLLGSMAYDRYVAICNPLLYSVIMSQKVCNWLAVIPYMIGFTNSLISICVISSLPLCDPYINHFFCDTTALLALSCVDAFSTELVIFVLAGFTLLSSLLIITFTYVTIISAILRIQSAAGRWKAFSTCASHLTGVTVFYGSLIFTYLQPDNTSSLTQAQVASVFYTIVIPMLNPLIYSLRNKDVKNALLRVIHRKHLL
In short: as §1

UniProt B2RVX8 = target: T12, UniProt B2RVX8
T12 sequence (whole entry): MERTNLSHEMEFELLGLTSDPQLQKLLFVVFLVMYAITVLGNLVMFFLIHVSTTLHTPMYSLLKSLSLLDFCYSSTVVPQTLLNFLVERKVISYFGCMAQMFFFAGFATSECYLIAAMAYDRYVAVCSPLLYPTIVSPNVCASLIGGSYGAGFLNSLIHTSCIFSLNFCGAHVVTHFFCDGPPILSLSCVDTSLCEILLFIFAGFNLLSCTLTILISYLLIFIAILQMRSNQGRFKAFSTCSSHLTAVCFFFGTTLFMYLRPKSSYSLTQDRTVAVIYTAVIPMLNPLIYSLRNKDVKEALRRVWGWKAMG
In short: as §1

UniProt K7N609 = target: T13, UniProt K7N609
T13 sequence (whole entry): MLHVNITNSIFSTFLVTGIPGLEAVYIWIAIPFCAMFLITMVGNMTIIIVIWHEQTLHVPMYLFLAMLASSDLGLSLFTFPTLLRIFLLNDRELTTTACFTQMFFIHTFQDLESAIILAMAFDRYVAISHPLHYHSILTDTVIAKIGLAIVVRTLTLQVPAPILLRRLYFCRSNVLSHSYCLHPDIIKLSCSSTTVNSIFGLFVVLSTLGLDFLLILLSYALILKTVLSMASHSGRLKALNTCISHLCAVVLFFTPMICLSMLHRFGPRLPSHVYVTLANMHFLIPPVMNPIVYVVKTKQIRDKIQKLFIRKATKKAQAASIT
In short: as §1

UniProt E9PX47 = target: T14, UniProt E9PX47
T14 sequence (whole entry): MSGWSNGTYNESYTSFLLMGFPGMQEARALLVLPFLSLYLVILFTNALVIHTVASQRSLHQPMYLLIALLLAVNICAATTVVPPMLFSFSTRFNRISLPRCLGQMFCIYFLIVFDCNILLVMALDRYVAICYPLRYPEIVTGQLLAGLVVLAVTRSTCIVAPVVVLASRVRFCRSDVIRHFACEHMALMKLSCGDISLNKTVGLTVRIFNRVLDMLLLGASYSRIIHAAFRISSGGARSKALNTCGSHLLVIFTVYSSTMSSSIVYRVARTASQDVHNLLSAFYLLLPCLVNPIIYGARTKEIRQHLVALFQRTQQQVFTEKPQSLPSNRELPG
In short: as §1
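Also: active if original authors judged signal statistically different from baseline.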

Row | SMILES | odorant receptor agonist call (UniProt A2ATE5) | odorant receptor agonist call (UniProt A2AVB0) | odorant receptor agonist call (UniProt E1BM68) | odorant receptor agonist call (UniProt E9PVX1) | odorant receptor agonist call (UniProt E9PZ66) | odorant receptor agonist call (UniProt E9Q4X7) | odorant receptor agonist call (UniProt E9Q546) | odorant receptor agonist call (UniProt E9Q6Z7) | odorant receptor agonist call (UniProt E9QAT7) | odorant receptor agonist call (UniProt E9PXN3) | odorant receptor agonist call (UniProt A2AVB5) | odorant receptor agonist call (UniProt B2RVX8) | odorant receptor agonist call (UniProt K7N609) | odorant receptor agonist call (UniProt E9PX47)
1 | COc1nccnc1C(C)C | inactive | inactive | active | inactive | inactive | inactive | inactive | inactive | inactive |  |  |  |  | 
2 | CC1CCC(C(C)C)C(=O)C1 (centres undefined) | inactive | inactive |  | inactive | inactive | inactive | inactive | inactive |  |  |  |  |  | 
3 | Cc1ccc(C(C)C)cc1 | inactive | inactive |  | inactive | inactive | inactive | inactive | inactive |  |  |  |  |  | 
4 | CCc1ncc(C)nc1CC | inactive | inactive | active | inactive | inactive | inactive | inactive | inactive | active |  |  |  |  | 
5 | CCCCCCCCCCCO | inactive | inactive |  | inactive | inactive | inactive | inactive | inactive |  | inactive |  |  |  | 
6 | CSSCc1ccco1 | inactive | inactive |  | inactive | inactive | inactive | inactive | inactive |  |  |  |  |  | 
7 | CCCCCC(C)O (centres undefined) | inactive | inactive |  | inactive | inactive | inactive | inactive | inactive |  |  |  |  |  | 
8 | CC12CCC(CC1=O)C2(C)C (centres undefined) | inactive | inactive |  | inactive | inactive | inactive | inactive | inactive |  |  | inactive | inactive | inactive | 
9 | CCC(C)c1nccnc1OC (centres undefined) | inactive | inactive | active | inactive | inactive | inactive | inactive | inactive | inactive |  |  |  |  | 
10 | CCCCC=O | inactive | inactive |  | inactive | inactive | inactive | inactive | inactive |  | inactive |  |  |  | inactive
11 | CCCCCCCCCC=CC=O | inactive | inactive |  | inactive | inactive | inactive | inactive | inactive |  |  |  |  |  | 
12 | Cc1ccccc1OC(=O)C(C)C | inactive | inactive |  | inactive | inactive | inactive | inactive | inactive |  |  |  |  |  | 
13 | C=C(C)C1CCC(C)C(O)C1 (centres undefined) | inactive | inactive |  | inactive | inactive | inactive | inactive | inactive |  |  |  |  |  | 
14 | CCSSCC | inactive | inactive |  | inactive | inactive | inactive | inactive | inactive |  |  |  |  |  | 
15 | O=C(O)CCCCCCCCC(=O)O | inactive | inactive |  | inactive | inactive | inactive | inactive | inactive |  |  |  |  |  | 
16 | CC(CC=O)CCCC(C)(C)O (centres undefined) | inactive | inactive |  | inactive | inactive | inactive | inactive | inactive |  |  |  |  |  | 
